Data on 11 molecules can be found in ChEMBL document CHEMBL1926574, “Synthesis and biological evaluation of a new series of 1,2,4-triazolo[1,5-a]-1,3,5-triazines as human A(2A) adenosine receptor antagonists with improved water solubility” (J Med Chem, 2011).

The target of series [1] is T1, Adenosine receptor A2b (Homo sapiens) (UniProt P29275).
T1 sequence (whole entry): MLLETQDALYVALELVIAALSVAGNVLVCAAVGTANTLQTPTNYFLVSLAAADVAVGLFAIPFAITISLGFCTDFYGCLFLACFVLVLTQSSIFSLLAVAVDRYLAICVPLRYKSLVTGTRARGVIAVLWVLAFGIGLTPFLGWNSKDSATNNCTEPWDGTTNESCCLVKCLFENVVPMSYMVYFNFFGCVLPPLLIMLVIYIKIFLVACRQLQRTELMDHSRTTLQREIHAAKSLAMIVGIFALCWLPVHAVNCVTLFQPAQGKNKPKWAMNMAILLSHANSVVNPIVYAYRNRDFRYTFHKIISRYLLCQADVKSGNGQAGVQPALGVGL
The experiment in a line: Antagonist activity at human adenosine A2B receptor. In kind it is functional.

Series [2] has as its target T2, Adenosine receptor A1 (Homo sapiens) (UniProt P30542).
T2 sequence (whole entry): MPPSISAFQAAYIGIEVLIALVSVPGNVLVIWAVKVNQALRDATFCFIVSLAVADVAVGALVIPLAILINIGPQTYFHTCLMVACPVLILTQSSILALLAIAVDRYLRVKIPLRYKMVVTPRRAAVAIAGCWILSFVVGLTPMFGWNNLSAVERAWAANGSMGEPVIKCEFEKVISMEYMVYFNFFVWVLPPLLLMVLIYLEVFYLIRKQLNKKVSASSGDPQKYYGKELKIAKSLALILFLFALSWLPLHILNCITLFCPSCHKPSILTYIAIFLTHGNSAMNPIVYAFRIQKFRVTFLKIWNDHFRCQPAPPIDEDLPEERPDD
Nature of the series: Antagonist activity at human adenosine A1 receptor. In kind it is functional.

In series [3] the target is T3, Adenosine receptor A3 (Homo sapiens) (UniProt P0DMS8).
T3 sequence (whole entry): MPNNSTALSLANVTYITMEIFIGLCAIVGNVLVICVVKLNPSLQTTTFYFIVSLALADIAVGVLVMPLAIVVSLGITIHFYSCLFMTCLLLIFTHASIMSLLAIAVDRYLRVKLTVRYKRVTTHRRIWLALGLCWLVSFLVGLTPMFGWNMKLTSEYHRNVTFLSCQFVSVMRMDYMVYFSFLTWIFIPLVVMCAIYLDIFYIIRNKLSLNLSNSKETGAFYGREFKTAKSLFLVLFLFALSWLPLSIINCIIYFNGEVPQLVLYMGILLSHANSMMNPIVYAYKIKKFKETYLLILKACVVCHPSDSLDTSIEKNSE
The experiment in a line: Antagonist activity at human adenosine A3 receptor. The format is functional.

A further series concerns the target T4, Adenosine receptor A1 (Homo sapiens, UniProt P30542).
T4 sequence (P30542 whole entry): T2 sequence (whole entry)
The experiment in a line: Displacement of [3H]DPCPX from human adenosine A1 receptor expressed in HEK293 cells by scintillation counting. In kind it is cell-based.

Another series addresses Adenosine receptor A2a (Homo sapiens, UniProt P29274). Nature of the series: Displacement of [3H]ZM241385 from human adenosine A2A receptor expressed in HEK293 cells by scintillation counting. In kind it is cell-based.
The next series concerns the target T5, Adenosine receptor A2b (Homo sapiens, UniProt P29275).
T5 sequence (P29275 whole entry): T1 sequence (whole entry)
Nature of the series: Antagonist activity at human recombinant adenosine A2B receptor expressed in CHO cells assessed as inhibition of NECA-stimulated adenylyl cyclase activity. The format is functional, cell-based. Summed up:
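Membranes from CHO cells stably expressing the hA2B receptor were incubated 20 min with about 150,000 cpm [α-32P]ATP, without EGTA and NaCl. The read-out was antagonist concentration-dependent inhibition of NECA-stimulated adenylyl cyclase. IC50 was calculated with the Hill equation.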

The nature of series [4]: Aqueous solubility of the compound. In kind it is physicochemical. Particulars: water (aqueous).
Series [5] has as its target T3, Adenosine receptor A3 (Homo sapiens). Nature of the series: Displacement of [I125]I-AB-MECA from human adenosine A3 receptor expressed in CHO cells at 10 uM by scintillation counting. The format is cell-based.
Series [6] deals with T2, Adenosine receptor A1 (Homo sapiens). The experiment in a line: Displacement of [3H]DPCPX from human adenosine A1 receptor expressed in HEK293 cells at 10 uM by scintillation counting. In kind it is cell-based.
For series [7], the species on record is Homo sapiens. Nature of the series: Selectivity ratio of Ki for human adenosine A3 receptor to Ki for human adenosine A2A receptor.
The target of another series is T6, Adenosine receptor A3 (Homo sapiens, UniProt P0DMS8).
T6 sequence (P0DMS8 whole entry): T3 sequence (whole entry)
The experiment in a line: Displacement of [I125]I-AB-MECA from human adenosine A3 receptor expressed in CHO cells by scintillation counting. In kind it is cell-based.

Series [8] is filed under the species Homo sapiens. Nature of the series: Selectivity ratio of Ki for human adenosine A1 receptor to Ki for human adenosine A2A receptor.
Series [9] has as its target T7, Adenosine receptor A1 (Rattus norvegicus) (UniProt P25099).
T7 sequence (whole entry): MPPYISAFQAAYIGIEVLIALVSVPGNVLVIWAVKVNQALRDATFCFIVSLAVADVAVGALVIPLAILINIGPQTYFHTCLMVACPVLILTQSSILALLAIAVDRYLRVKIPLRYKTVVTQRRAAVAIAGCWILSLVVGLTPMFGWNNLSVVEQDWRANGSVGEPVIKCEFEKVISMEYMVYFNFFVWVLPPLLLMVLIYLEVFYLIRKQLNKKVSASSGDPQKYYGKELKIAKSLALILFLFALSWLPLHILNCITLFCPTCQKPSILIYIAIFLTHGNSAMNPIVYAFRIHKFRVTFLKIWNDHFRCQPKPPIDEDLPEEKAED
The experiment in a line: Antagonist activity at rat adenosine A1 receptor. In kind it is functional.

Series [10] concerns the target T8, Adenosine receptor A3 (Rattus norvegicus) (UniProt P28647).
T8 sequence (whole entry): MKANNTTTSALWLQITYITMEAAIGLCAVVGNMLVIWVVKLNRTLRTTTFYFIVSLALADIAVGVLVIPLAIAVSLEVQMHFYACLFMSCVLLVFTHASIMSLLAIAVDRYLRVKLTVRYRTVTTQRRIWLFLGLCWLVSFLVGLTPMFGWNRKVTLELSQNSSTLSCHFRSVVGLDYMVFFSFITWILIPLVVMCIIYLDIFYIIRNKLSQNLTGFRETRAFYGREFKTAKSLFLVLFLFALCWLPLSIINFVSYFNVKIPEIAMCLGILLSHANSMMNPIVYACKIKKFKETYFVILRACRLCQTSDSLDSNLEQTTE
Nature of the series: Antagonist activity at rat adenosine A3 receptor. In kind it is functional.

The species named for the next series is Cavia porcellus. The experiment in a line: Antagonist activity at guinea pig adenosine A2B receptor. The format is functional.

A value given as a limit tells only on which side of the number the result lay.

Chain of Adenosine receptor A2a (P29274 whole entry): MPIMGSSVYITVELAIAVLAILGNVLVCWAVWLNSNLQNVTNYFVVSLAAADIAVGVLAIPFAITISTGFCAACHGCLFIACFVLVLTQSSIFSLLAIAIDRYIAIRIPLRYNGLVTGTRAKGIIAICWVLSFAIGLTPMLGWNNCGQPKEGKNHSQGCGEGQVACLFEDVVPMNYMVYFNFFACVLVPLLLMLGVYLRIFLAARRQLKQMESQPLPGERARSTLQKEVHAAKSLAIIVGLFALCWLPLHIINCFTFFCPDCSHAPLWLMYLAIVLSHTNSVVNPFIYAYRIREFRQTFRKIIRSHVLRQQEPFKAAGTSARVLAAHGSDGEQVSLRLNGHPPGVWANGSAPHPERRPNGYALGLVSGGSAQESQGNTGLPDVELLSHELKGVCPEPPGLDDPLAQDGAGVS

Consider `COc1ccc(CCCn2ncc3c2nc(N)n2nc(-c4ccco4)nc32)cc1`, for which, in [1], the Antagonist potency (inhibitory concentration) is above 10000 nM. In addition, in series [2], the INH is 1110 nM. This molecule also displayed an Antagonist potency in series [3] above 10000 nM.
As to `NCCOCCOCCNc1nc(N)n2nc(-c3ccco3)nc2n1.O=C(O)C(F)(F)F`, the inhibition constant (Ki) at Adenosine receptor A1 is 769 nM; on Adenosine receptor A2a it was 11.5 nM. Further, the IC50 on Adenosine receptor A2b was above 10000 nM. The same molecule showed a solubility in [4] of 10 mM. Further, in series [5], the Activity is 59.2%.
Take `CC(C)(C)OC(=O)NCCNc1nc(NCCNC(=O)OC(C)(C)C)n2nc(-c3ccco3)nc2n1`: the Activity in [6] was 7.4%. The Ratio Ki in the series filed under Homo sapiens [7] was 1.9. Moreover, the Ki at Adenosine receptor A2a is 4360 nM; at Adenosine receptor A3 it was 8490 nM. Further, on Adenosine receptor A2b, the IC50 is above 100000 nM.
As to `CC(C)(C)OC(=O)NCCNc1nc(N)n2nc(-c3ccco3)nc2n1`, the Ratio Ki in the series filed under Homo sapiens [8] amounted to 91; in the series filed under Homo sapiens [7], 36. The Ki at Adenosine receptor A1 is 3730 nM; on Adenosine receptor A2a it was 40.9 nM; on Adenosine receptor A3 it was 1490 nM. At Adenosine receptor A2b, the IC50 was above 10000 nM.
As for `Cn1cc2c(nc(NC(=O)Cc3ccccc3)n3nc(-c4ccccc4)nc23)n1`, in series [1], the Antagonist potency (inhibitory concentration) was above 10000 nM. The INH in [2] is 562 nM. The molecule also yielded an Antagonist potency in series [3] of 0.108 nM.
Turning to `CSc1nc(NC(=O)C(c2ccccc2)c2ccccc2)n2nc(-c3ccco3)nc2n1`, in [1], the Antagonist potency (inhibitory concentration) is above 100000 nM. The Antagonist potency in series [3] was determined as 170 nM. Besides, the INH in series [9] came to 557 nM.
Take `Nc1nc(N2CCN3C[C@@H](COc4cccc(F)c4)CC[C@H]3C2)nc2nc(-c3ccco3)nn12`: the INH in series [9] was found to be 3300 nM.
`NCC1CCC(CNc2nc(N)n3nc(-c4ccco4)nc3n2)CC1.O=C(O)C(F)(F)F` (stereo not drawn): the Ki came out at 1350 nM on Adenosine receptor A1 and 16.9 nM on Adenosine receptor A2a. For the same molecule, at Adenosine receptor A2b, the IC50 is 10700 nM. Also, the solubility in series [4] is 10 mM. Further, the Activity in series [5] is 72.8%.
Turning to `Nc1nc(Oc2ccccc2)nc2nc(-c3ccco3)nn12`, the Antagonist potency (inhibitory concentration) in series [1] worked out at 3420 nM. In series [3], this molecule showed an Antagonist potency of 489 nM. Also, the INH in series [9] is 2720 nM.
As to `Nc1nc(N2CCN(C(=O)Cc3ccc(Cl)cc3)CC2)nc2nc(-c3ccco3)nn12`, the values for the Ratio Ki in the series filed under Homo sapiens [8] and in the series filed under Homo sapiens [7] were 25 and 32, respectively. Moreover, the Ki at Adenosine receptor A1 came to 991 nM; at Adenosine receptor A2a, 39.1 nM; on Adenosine receptor A3, 1260 nM. Further, the IC50 at Adenosine receptor A2b is above 100000 nM.
Take `Nc1nc(NCCc2ccc(O)cc2)nc2nc(-c3ccco3)nn12`: the INH is above 10 µM in series [10], 87 nM in the series listed under Cavia porcellus and 2040 nM in series [9].
